Assay results reported in PMC4935665 (Journal of bone and mineral research : the official journal …, 2016).

How the values were obtained:
rats = settings: daily injection 20 nmol/kg sc; cited from earlier work
cynomolgus monkeys = experiment: Single SC injection in cynomolgus monkeys, serum Ca; assay type: in vivo, cynomolgus monkey; settings: SC 10 nmol/kg
In short: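 Normal cynomolgus monkeys receive SC injections in two experiments, with serum Ca followed after injection. In experiment 1, animals get vehicle or test peptide at 0.25, 0.5 or 1.0 nmol/kg, three animals per dose.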

TPTX rats [1] = experiment: Single IV injection in TPTX rats, serum Ca and Pi; assay type: in vivo, rat; settings: for time for sPi to return to vehicle-control levels: single IV 24.3 nmol/kg; for sCa response versus sham-control level: single IV 24.3 nmol/kg (highest dose); for duration of modest, transient sCa increase and sPi decrease: single IV, dose 80-fold higher than that used for LA-PTH
in vivo = settings: rat, iv, 24.3 nmol/kg
[2] = rat, in vivo, iv
TPTX rats [3] = assay type: in vivo, rat; settings: once daily SC 9 nmol/kg
[4] = human, in vivo; cited from earlier work
HP patients = settings: cited from earlier work
[5] = HP patients, single SC injection

Row | Compound | serum calcium or phosphorus (rats) | efficacy for elevating sCa compared with PTH(1–84) (cynomolgus monkeys; n = 3) | time for sPi to return to vehicle-control levels (TPTX rats [1]) [h] | sCa response versus sham-control level (TPTX rats [1]) | duration of modest, transient sCa increase and sPi decrease (TPTX rats [1]) [h] | half-life (in vivo) [min] | serum half-life t1/2 [2] [min] | lumbar and femur BMD (TPTX rats [3]) | sCa versus vehicle-injected TPTX rats (TPTX rats [3]) | sPi versus vehicle-injected TPTX rats (TPTX rats [3]) | trabecular number at the distal femur (TPTX rats [3]) | true serum half-life in the blood [4] | time for sCa to return to vehicle-control levels (cynomolgus monkeys) [h] | peak sCa level (cynomolgus monkeys; n = 2) | time for mean serum Ca to return to pre-dose, hypocalcemic levels (HP patients; [5]) [h] | time of peak sCa levels post-administration (HP patients; [5]) [h] | serum half-life times (HP patients; human, in vivo, sc) | subjects with hypercalcemia at peak times (HP patients; human, in vivo, sc) [%]
1 | CC[C@H](C)[C@H](NC(=O)[C@H](CCC(=O)O)NC(=O)[C@H](CO)NC(=O)[C@@H](NC(=O)[C@@H](N)CO)C(C)C)C(=O)N[C@@H](CCC(N)=O)C(=O)N[C@@H](CC(C)C)C(=O)N[C@@H](CCSC)C(=O)N[C@@H](Cc1c[nH]cn1)C(=O)N[C@@H](CC(N)=O)C(=O)N[C@@H](CC(C)C)C(=O)NCC(=O)N[C@@H](CCCCN)C(=O)N[C@@H](Cc1c[nH]cn1)C(=O)N[C@@H](CC(C)C)C(=O)N[C@@H](CC(N)=O)C(=O)N[C@@H](CO)C(=O)N[C@@H](CCSC)C(=O)N[C@@H](CCC(=O)O)C(=O)N[C@@H](CCCNC(=N)N)C(=O)N[C@H](C(=O)N[C@@H](CCC(=O)O)C(=O)N[C@@H](Cc1c[nH]c2ccccc12)C(=O)N[C@@H](CC(C)C)C(=O)N[C@@H](CCCNC(=N)N)C(=O)N[C@@H](CCCCN)C(=O)N[C@@H](CCCCN)C(=O)N[C@@H](CC(C)C)C(=O)N[C@@H](CCC(N)=O)C(=O)N[C@@H](CC(=O)O)C(=O)N[C@H](C(=O)N[C@@H](Cc1c[nH]cn1)C(=O)N[C@@H](CC(N)=O)C(=O)N[C@@H](Cc1ccccc1)C(=O)O)C(C)C)C(C)C [PTH(1–34)] | little or no change | even less effective | ≤ 10 | failed to attain the sCa levels seen in the sham-control animals | < 6 | 7.8 | – | – | – | – | – | – | – | – | – | – | – | –
2 | PTH(1–84): human parathyroid hormone, produced recombinantly | – | – | ≤ 10 | failed to attain the sCa levels seen in the sham-control animals | < 6 | – | 5.4 | significantly increased | no persistent increase | only marginal reductions | significantly increased | five minutes or less | ≤ 24 | ~ 11.4 mg/dL | ≤ 24 | ~7 | two to three hours | 71
